Data on 33 compounds can be found in ChEMBL document CHEMBL1135482 (J Med Chem, 2002).

The target in test [1] is T1, Melatonin receptor type 1B (Homo sapiens, UniProt P49286).
T1 sequence (P49286 whole entry): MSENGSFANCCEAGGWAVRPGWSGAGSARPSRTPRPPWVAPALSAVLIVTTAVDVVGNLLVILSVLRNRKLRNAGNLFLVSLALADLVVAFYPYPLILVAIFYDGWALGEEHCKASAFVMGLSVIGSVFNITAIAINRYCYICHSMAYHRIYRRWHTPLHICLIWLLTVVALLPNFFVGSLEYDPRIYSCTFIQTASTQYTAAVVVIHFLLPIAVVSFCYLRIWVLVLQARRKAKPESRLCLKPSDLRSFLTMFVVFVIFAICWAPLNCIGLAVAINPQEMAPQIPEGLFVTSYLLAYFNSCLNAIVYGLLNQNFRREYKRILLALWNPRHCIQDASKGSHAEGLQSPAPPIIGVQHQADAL
Nature of the test: Binding affinity on human melatonin receptor type 1B stably transfected in human embryonic kidney (HEK 293) cells using 2-[125I]iodomelatonin as radioligand. The class given is cell-based, HEK293.

The target of test [2] is T2, Melatonin receptor type 1A (Homo sapiens, UniProt P48039). Nature of the test: Binding affinity on human melatonin receptor type 1A stably transfected in human embryonic kidney (HEK 293) using 2-[125I]iodomelatonin as radioligand. The class given is cell-based, HEK293.
T2 sequence (P48039 whole entry): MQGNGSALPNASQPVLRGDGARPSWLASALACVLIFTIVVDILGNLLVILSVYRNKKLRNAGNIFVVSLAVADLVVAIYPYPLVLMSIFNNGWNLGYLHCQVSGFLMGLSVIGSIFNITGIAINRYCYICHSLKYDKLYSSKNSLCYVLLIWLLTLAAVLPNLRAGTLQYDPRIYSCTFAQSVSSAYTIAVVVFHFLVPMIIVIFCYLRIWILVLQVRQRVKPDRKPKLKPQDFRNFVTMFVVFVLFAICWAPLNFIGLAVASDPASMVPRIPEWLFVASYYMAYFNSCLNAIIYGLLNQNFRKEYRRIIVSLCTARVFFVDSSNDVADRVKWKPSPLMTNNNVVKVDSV
The target in test [3] is T3, Melatonin receptor type 1B (Homo sapiens) (UniProt P49286).
T3 sequence (whole entry): T1 sequence (P49286 whole entry)
The experiment in a line: Antagonist potency determined against 3 nM melatonin for Melatonin receptor type 1B. It counts as functional. In short, it runs like this:
(§1)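 Antagonist mode of [³⁵S]GTPγS binding on membranes (20 µg/mL) of CHO cells stably expressing human MT₁ or MT₂. […] Incubation 1 h at room temperature, GF/B filtration. Nonspecific binding with 10 µM GTPγS.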

The target of test [4] is T2, Melatonin receptor type 1A. Nature of the test: Antagonist potency determined against 30 nM melatonin for Melatonin receptor type 1A. It counts as functional. The gist of the method: as §1
Test [5] concerns the target T1, Melatonin receptor type 1B. Nature of the test: Intrinsic activity at human Melatonin receptor type 1B evaluated on [35S]GTP-gamma-S, binding in Chinese hamster ovarian (CHO) cells. It counts as functional, cell-based. On the technique in general: Binding of GTPγS marks nucleotide exchange on a G protein.
For test [6], the target named is T2, Melatonin receptor type 1A. The experiment in a line: Intrinsic activity evaluated on [35S]GTP -gamma-S binding in Chinese hamster ovarian (CHO) cells, stably expressing human Melatonin receptor type 1A. The class given is functional, cell-based.
In test [7] the target is T2, Melatonin receptor type 1A. Nature of the test: Intrinsic activity of Melatonin receptor type 1A evaluated on [35S]GTP-gamma-S, binding in Chinese hamster ovarian (CHO) cells. The class given is functional, cell-based.

In general, Ki refers to the equilibrium dissociation constant of an inhibitor or competing ligand from its target. A low value points to a stronger hold on the target. As a reminder, the Kb is the affinity of an antagonist, worked out from how it opposes an agonist. Higher therefore signals a less potent antagonist. For orientation: EC50 means the concentration needed to bring the measured effect to its halfway point. High values mean weaker potency, low ones greater potency.

For the compound `CC(=O)NCCc1c(Cc2ccccc2)oc2ccc(O)cc12`, the Ki is 79.9 nM in test [1] and 569 nM in test [2].
As to `C=CCC(=O)NCCc1c(-c2ccccc2)oc2ccc(OC)cc12`, the inhibition constant Ki in test [1] worked out at 0.02 nM; in test [2], 0.01 nM.
As for `COc1ccc2oc(Cc3ccccc3)c(CCNC(=O)c3ccco3)c2c1`, the inhibitory constant (Ki) in test [1] turned out to be 36.7 nM; in test [2] it was 698 nM.
Consider `CCCCCCOc1ccc2oc(Cc3ccccc3)c(CCNC(C)=O)c2c1`, for which the inhibition constant (Ki) in test [1] came to 3.21 nM; in test [2], 8.2 nM.
In the case of `CCCC(=O)NCCc1c(Cc2ccccc2)oc2ccc(OC)cc12`, the Ki in test [1] amounted to 0.2 nM; in test [2], 3.29 nM.
As to `COc1ccc2oc(Cc3ccccc3OC)c(CCNC(C)=O)c2c1`, the results for the antagonist dissociation constant (Kb) in test [3] and in test [4] were 0.88 nM and 26 nM, respectively. For the same compound, the concentration giving a half-maximal response (EC50) was 0.41 nM in test [5] and over 10000 nM in test [6]. Besides, the Ki is 0.34 nM in test [1] and 14.3 nM in test [2].
Take `COc1ccc2oc(-c3ccccc3)c(CCNC(=O)c3ccco3)c2c1`: the results for the inhibitory constant (Ki) in test [1] and in test [2] were 1.7 nM and 12.9 nM, respectively.
Regarding `CCCCCOc1ccc2oc(Cc3ccccc3)c(CCNC(C)=O)c2c1`, the Ki in test [1] was found to be 9.64 nM; in test [2], 42.7 nM.
On to `COc1ccc2oc(-c3ccccc3)c(CCNC(C)=O)c2c1`, for which the 50% effective concentration (EC50) in test [5] came to 0.096 nM; in test [6] it was 0.17 nM. Moreover, the inhibition constant Ki is 0.02 nM in test [1] and 0.01 nM in test [2].
With `COc1ccc2oc(Cc3ccccc3)c(CCNC(=O)CI)c2c1`, the Ki turned out to be 0.41 nM in test [1] and 8.67 nM in test [2].
Regarding `C=CC(=O)NCCc1c(-c2ccccc2)oc2ccc(OC)cc12`, the values for the Ki in test [1] and in test [2] were 0.01 nM and 0.02 nM, respectively.
For the compound `COc1ccc2oc(CC3CCCCC3)c(CCNC(C)=O)c2c1`, the values for the Kb in test [3] and in test [4] were 7 nM and 242 nM, respectively. For the same compound, the 50% effective concentration (EC50) in test [5] stood at 10 nM; in test [6] it was 481 nM. The inhibitory constant (Ki) in test [1] was 2.49 nM; in test [2], 66.4 nM.
On to `C=CCC(=O)NCCc1c(Cc2ccccc2)oc2ccc(OC)cc12`, for which, in test [3], the Kb came out at 0.16 nM. Moreover, the EC50 in test [5] was 0.17 nM; in test [6], 25 nM. Also, the Ki in test [1] came to 0.06 nM; in test [2], 3.51 nM.
For `CC(=O)NCCc1c(Cc2ccccc2)oc2ccccc12`, the Kb turned out to be 12 nM in test [3] and 27 nM in test [4]. Also, the EC50 in test [5] and in test [6] was over 10000 nM in each case. Besides, the inhibition constant (Ki) was found to be 10.6 nM in test [1] and 155 nM in test [2].
In the case of `CNC(=O)NCCc1c(Cc2ccccc2)oc2ccc(OC)cc12`, the figures for the inhibitory constant (Ki) in test [1] and in test [2] were 0.35 nM and 5.37 nM, respectively.
`COc1ccc2oc(Cc3ccccc3)c(CCNC(C)=O)c2c1` yielded a Kb in test [3] of 0.21 nM. Besides, the values for the 50% effective concentration (EC50) in test [5] and in test [6] were over 10000 nM and 21 nM, respectively. Besides, the Ki in test [1] is 0.05 nM.
Take `COc1ccc2oc(Cc3cccnc3)c(CCNC(C)=O)c2c1`: the Ki in test [1] is 3.53 nM; in test [2], 29 nM.
Take `CCc1ccc2oc(Cc3ccccc3)c(CCNC(C)=O)c2c1`: the inhibition constant Ki in test [1] was determined as 8.25 nM; in test [2] it was 64.4 nM.
In the case of `CCc1ccc2oc(Cc3cccc(OC)c3)c(CCNC(C)=O)c2c1`, the antagonist equilibrium constant (Kb) in test [3] stood at 18 nM; in test [4] it was 266 nM. Also, the 50% effective concentration (EC50) in test [5] was 19 nM; in test [6], over 10000 nM. Further, the inhibition constant Ki in test [1] turned out to be 17 nM; in test [2], 288 nM.
With `COc1ccc2oc(Cc3cccc(C(F)(F)F)c3)c(CCNC(C)=O)c2c1`, the values for the concentration for a half-maximal effect (EC50) in test [7] and in test [5] were over 10000 nM and 1.26 nM, respectively. Besides, the Kb was determined as 2.4 nM in test [3] and 89 nM in test [4]. The Ki is 1.17 nM in test [1] and 80 nM in test [2].
For the compound `COc1ccc2oc(Cc3c(Cl)cccc3Cl)c(CCNC(C)=O)c2c1`, the Ki in test [1] is 12.8 nM; in test [2], 84.5 nM.
Turning to `COc1ccc2oc(CCCc3ccccc3)c(CCNC(C)=O)c2c1`, the Ki was 1.52 nM in test [1] and 31.5 nM in test [2].
Consider `C=CC(=O)NCCc1c(Cc2ccccc2)oc2ccc(OC)cc12`, for which the inhibitory constant (Ki) in test [1] turned out to be 0.69 nM; in test [2], 53.7 nM.
For `COc1ccc2oc(Cc3cc(C(F)(F)F)cc(C(F)(F)F)c3)c(CCNC(C)=O)c2c1` the same measures were 340 nM and 476 nM.
As for `C=CCC(=O)NCCc1c(Cc2cccc(OC)c2)oc2ccc(OC)cc12`, the values for the antagonist dissociation constant (Kb) in test [3] and in test [4] were 0.24 nM and 57 nM, respectively. Moreover, the EC50 in test [5] was found to be 0.39 nM; in test [6] it was 138 nM.
In the case of `COc1cccc(Cc2oc3ccc(OC)cc3c2CCNC(C)=O)c1`, the Kb in test [3] turned out to be 1.65 nM; in test [4], 26 nM. Besides, the figures for the EC50 in test [5] and in test [6] were 0.72 nM and 37 nM, respectively. Moreover, the inhibition constant (Ki) worked out at 0.32 nM in test [1] and 40.6 nM in test [2].
As for `COc1ccc2oc(Cc3cccc(Cl)c3)c(CCNC(C)=O)c2c1`, the inhibitory constant (Ki) in test [1] was 0.22 nM; in test [2], 7.19 nM.
As to `COc1ccc(Cc2oc3ccc(OC)cc3c2CCNC(C)=O)cc1`, the Kb came out at 0.42 nM in test [3] and 35 nM in test [4]. Further, the EC50 in test [5] and in test [6] was over 10000 nM each time. For the same compound, the Ki in test [1] amounted to 0.5 nM; in test [2], 24 nM.
For the compound `COc1cccc(Cc2oc3ccccc3c2CCNC(C)=O)c1`, the inhibition constant Ki worked out at 18.6 nM in test [1] and 229 nM in test [2].
On to `C=CC(=O)NCCc1c(Cc2cccc(OC)c2)oc2ccc(OC)cc12`, for which the inhibition constant (Ki) in test [1] turned out to be 2.76 nM; in test [2], 55 nM.
Take `CNC(=O)NCCc1c(-c2ccccc2)oc2ccc(OC)cc12`: the Ki in test [1] and in test [2] was 0.04 nM throughout.
With `C/C=C/C(=O)NCCc1c(-c2ccccc2)oc2ccc(OC)cc12`, the figures for the Ki in test [1] and in test [2] were 0.21 nM and 1.01 nM, respectively.
As to `COc1ccc2oc(Cc3cccc(F)c3)c(CCNC(C)=O)c2c1`, the Ki in test [1] worked out at 0.23 nM; in test [2], 0.75 nM.
